# proCasp3 act: activators of human procaspase-3 D3A mutant, primary screen, biochemical, absorbance, PC-3 D3A mutant, single concentration; 0.11% of 330,000 active; recombinant procaspase-3 D3A, Ac-DEVD-pNA absorbance 405 nm; activation, % at 8.5 µM; Caspase-3 (Homo sapiens), P42574;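 active = activation above the mean of all tested compounds plus 3 SD, cut at about 21% in these data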;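 also: 0% = DMSO alone and 100% = DMSO wells spiked with extra 5 µM PC-3 D3A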
# Target sequence (P42574 whole entry D9A/D28A/D175A): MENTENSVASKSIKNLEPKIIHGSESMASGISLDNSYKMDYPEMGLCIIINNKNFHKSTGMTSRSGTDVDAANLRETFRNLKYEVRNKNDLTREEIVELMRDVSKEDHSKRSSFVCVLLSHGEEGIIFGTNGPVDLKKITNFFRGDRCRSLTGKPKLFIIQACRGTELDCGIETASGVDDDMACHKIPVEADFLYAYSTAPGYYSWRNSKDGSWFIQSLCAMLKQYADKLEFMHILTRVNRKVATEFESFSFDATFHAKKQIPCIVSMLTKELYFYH
#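 Test system: Procaspase-3 D3A mutant; medium: Zinc-free HEPES/NaCl buffer with 0.01% Triton X-100 at pH 7.4; reagent: DEVD-pNA substrate; doses: one concentration, 8.5 µM nominal, 0.8% DMSO; times: 1 h preincubation plus 2 h reaction at 25 °C; signal: Epi-absorbance at 405 nm of released p-nitroaniline, 0 and 120 min; replicates: singlicate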
# Arrestin-AP2 inh: inhibitors of beta-arrestin/AP2 binding, primary screen, biochemical, GPCR trafficking, flow cytometry | beta-arrestin 1 C-terminal peptide binding to AP2 beta2-adaptin appendage (human) | FITC-arrestin peptide / GST-AP2 beads; AP2 beta2 appendage carries R879A mutation | inhibition, % at 10 µM | 0.31% of 340,000 active;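 active = inhibition above a set limit, near 3 SD of compounds lacking own fluorescence, cut at about 54% in these data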;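 also: plate controls were DMSO wells for no effect and 5 µM unlabelled arrestin peptide for full effect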
#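 Test system: GST-tagged AP2 beta2-adaptin appendage (R879A) on 4 µm glutathione beads; also added: fluorescein-tagged arrestin peptide at 50 nM final; timing: 12 min plus 1 h, RT; signal: flow cytometry, FL1 (488/535 nm); read-out: percent drop in bead-associated FITC signal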
# sPLA2-III inh: human group III sPLA2 inhibitors, primary screen, biochemical, QFRET, BODIPY PC-A2 liposome substrate; QFRET BODIPY PC-A2 liposome hydrolysis, fluorescence; inhibition, % at 12.2 µM; 0.56% of 370,000 active; AID 743126, 2013;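 active = inhibition above mean plus 3 SD of compounds lying within the high and low control bounds, cut at about 19% in these data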;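 also: 0% = median of test compound wells and 100% = no enzyme DMSO wells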
# Target sequence (Q9NZ20 whole entry, looked up): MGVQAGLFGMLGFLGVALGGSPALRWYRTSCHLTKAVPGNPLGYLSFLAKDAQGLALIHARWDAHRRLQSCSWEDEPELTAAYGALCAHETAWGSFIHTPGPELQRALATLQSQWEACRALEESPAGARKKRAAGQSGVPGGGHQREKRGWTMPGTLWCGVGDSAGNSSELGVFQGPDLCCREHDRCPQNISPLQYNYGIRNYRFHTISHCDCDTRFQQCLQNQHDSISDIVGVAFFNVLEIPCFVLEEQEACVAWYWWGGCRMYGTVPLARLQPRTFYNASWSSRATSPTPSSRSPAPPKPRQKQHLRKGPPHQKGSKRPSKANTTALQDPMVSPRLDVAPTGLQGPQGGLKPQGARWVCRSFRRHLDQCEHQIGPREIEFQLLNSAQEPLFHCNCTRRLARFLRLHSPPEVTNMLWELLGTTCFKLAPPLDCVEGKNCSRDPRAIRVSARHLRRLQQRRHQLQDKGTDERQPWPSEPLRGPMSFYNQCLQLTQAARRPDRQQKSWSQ
# PLC-gamma1 inh: PLC-gamma1 enzyme inhibitors, primary screen, biochemical, fluorescence, purified enzyme | 0.84% of 370,000 active | inhibition, % at 12.2 µM | 1-phosphatidylinositol 4,5-bisphosphate phosphodiesterase gamma-1 (Homo sapiens), P19174 | fluorogenic substrate; in the data active = inhibition above about 9.5%
# PLC-beta3 inh: human PLC-beta3 inhibitors, primary screen, biochemical, fluorescence; 0.18% of 370,000 active; AID 720704, 2013; inhibition, % at 12.2 µM; Purified PLC-beta3, fluorogenic substrate; in the data active = inhibition above about 11%;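 also: 0% = median of compound wells on plate and 100% = full blocker control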
# proCasp7 act: procaspase-7 activators, primary screen, counter-screen for procaspase-3 activator project, biochemical, absorbance, HTS, human | activation, % at 8.5 µM | 0.093% of 330,000 active | recombinant procaspase-7, Ac-DEVD-pNA absorbance 405 nm; D23A/D198A/D206A triple mutant, cannot self-cleave; scale: DMSO 0, 5 µM enzyme 100 | Caspase-7 (Homo sapiens), P55210;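 active = percent activation above the screen-wide mean plus 3 SD, cut at about 25% in these data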
#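 Material: Procaspase-7 triple mutant (PC-7 D3A) | Quantity: 2 µM procaspase-7 mutant as dispensed | Reagent: DEVD-pNA substrate | Times: 1 h preincubation, 2 h reaction | Technique: 405 nm absorbance of p-nitroaniline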
# Arr-AP2 CP1: inhibitors of arrestin peptide binding to AP2, confirmation, biochemical, cherry pick 1, flow cytometry beads; shares compounds with Arrestin-AP2 inh; GST-AP2 beads, FITC arrestin peptide binding; GST-fused beta2-adaptin appendage, R879A mutant; 2% of 1,300 active; inhibition, % at 10 µM;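 active = inhibition above a set limit, roughly 3 SD of non-fluorescent compound noise, cut at about 38% in these data; inactive = inhibition at or below that limit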;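 also: loss of bead fluorescence from 50 nM FITC arrestin peptide bound to appendage; 0% = negative control wells and 100% = excess unlabelled arrestin peptide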
# GST GSH counter: GST-fluorescein capture on glutathione beads, confirmation, artefact control for arrestin-AP2 inhibitor project, biochemical, cherry pick 1, flow cytometry | 2% of 1,300 active | GST-fluorescein binding to GSH beads, fluorescence, counter-screen | shares compounds with Arrestin-AP2 inh | inhibition, % at 10 µM;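 active = inhibition above 50%, about 3 SD of the inhibition seen with non-fluorescent compounds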;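 also: fluorescein maleimide labelled GST captured on 4 micron glutathione beads; higher means more loss of bead fluorescence from quenching or blocked binding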
# * marks the source's active call; other numbers are inactive results; i = inactive; . = no result shown. Sampled rows, rich in hits. Any-hit rate of the full collection: about 1.9%.
SMILES,proCasp3 act,Arrestin-AP2 inh,sPLA2-III inh,PLC-gamma1 inh,PLC-beta3 inh,proCasp7 act,Arr-AP2 CP1,GST GSH counter
COc1ccc(Cl)cc1NC(=O)COC(=O)C1CCCCC1,1.8,56.7*,3.7,-0.1,-6.0,19.5,6.3,-7.3
O=C(COC(=O)c1ccc(F)cc1F)c1ccc[nH]1,.,71.8*,3.4,2.0,-0.9,.,-4.5,1.9
COc1ccc(NC(=O)CCC(=O)N(Cc2ccc(OC)c(OC)c2)c2nccs2)c(OC)c1,-5.5,56.2*,-1.4,2.7,2.0,10.3,-1.4,-3.2
O=c1[nH]c2ccc(NC(=S)Nc3ccccc3Cl)cc2[nH]1,-5.6,55.3*,1.5,-1.1,-0.1,-7.9,3.2,-3.6
COc1ccc(CNC(=O)CN(CC2CCCO2)C(=O)CNS(=O)(=O)c2ccc(C)cc2)cc1 (stereo not drawn),-0.7,77.4*,-2.6,1.0,1.2,1.5,-3.7,0.7
Cc1cc(C)nc(N/N=C/c2ccccc2Cl)n1,0.6,6.2,1.5,3.4,1.4,6.0,.,.
Cc1cccc(C)c1-n1nnnc1C1(C)Cn2nccc2C(=O)N1Cc1ccc(F)cc1 (stereo not drawn),.,.,0.2,-0.8,2.0,.,.,.
O=C(COC(=O)C1CCN(S(=O)(=O)c2ccc3c(c2)OCCO3)CC1)NC1CCCCC1,1.4,-7.8,-12.3,0.4,0.1,-3.6,.,.
COc1ccc(NC(=S)N(CCN2CCOCC2)C2CCN(C(C)=O)CC2)cc1Cl,5.3,4.2,8.4,6.9,-3.0,-9.6,.,.
Cc1ccc(NC(=S)NNC(=O)c2ccc(N3CCOCC3)c([N+](=O)[O-])c2)cc1Cl,-3.3,-0.2,16.5,0.2,-2.1,-3.9,.,.
C(=N\n1cnnc1)/c1ccc(N2CCOCC2)s1,-4.4,92.1*,13.7,-16.8,-19.8,-9.6,-8.7,-4.5
CC(=O)c1ccc(N2CCN(C(=S)NCc3ccco3)CC2)cc1,-1.1,-16.5,11.7,-2.3,-16.5,-11.4,.,.
CS(=O)(=O)N1CCN(C(=O)c2ccncc2)CC1,2.6,5.8,-1.3,2.1,3.3,8.9,.,.
COC(=O)Cc1ccc(NC(=S)N2CCCCC2C)cc1 (stereo not drawn),-6.5,57.0*,-2.6,-0.8,3.8,-0.8,-10.3,3.3
CCOC(=O)C1=C(COC(=O)COc2ccc(OCC)cc2)NC(=O)NC1C (stereo not drawn),7.4,15.6,3.3,0.6,-2.8,4.4,-7.7,-7.3
Cc1c(Cl)cccc1NC(=O)Nc1cnccn1,7.7,-0.9,7.0,1.1,-8.9,-4.6,-6.4,3.1
CCOC(=O)C1=C(COC(=O)COc2cccc(C)c2C)NC(=O)NC1C (stereo not drawn),5.9,-10.5,9.8,-1.1,-5.9,1.2,0.2,3.2
O=C(CCC(=O)N1CCN(S(=O)(=O)c2ccc(Cl)cc2)CC1)NCc1ccccc1,-4.2,58.0*,-1.1,-0.2,1.9,-2.4,10.1,-0.8
CCN(CC(=O)Nc1ccccc1OC)C(=O)CCOc1ccc(C(C)(C)C)cc1,6.9,-12.3,-10.9,-3.9,0.4,-2.8,.,.
Cc1cccc(C(=O)Oc2ccc(/C=N/NC(=O)Cc3ccc([N+](=O)[O-])cc3)cc2)c1,-3.8,105.5*,3.1,-0.3,1.6,-1.8,-2.8,58.7*
CCc1ccc(NCc2nc3ccccc3c(=O)[nH]2)cc1,6.3,16.6,-9.6,-11.0,-10.6,-7.3,.,.
Cc1ccc(SCCC(=O)NC2CC2)cc1,-5.6,13.3,2.6,1.6,4.7,7.0,.,.
Cc1cccc(-n2c(-c3ccco3)nc3nc4ccccc4nc32)c1,0.6,.,.,.,.,8.9,.,.
COc1ccc(OC)c(NC(=O)c2cc3c(Cl)nc4ccccc4c3s2)c1,-0.9,104.4*,-2.5,1.2,-0.5,7.3,-7.3,-11.2
O=C(N/N=C\c1c(O)ccc2ccccc12)c1cncc(Br)c1,-1.0,9.2,12.9,-111.9,-145.3,-14.4,.,.
SMILES,proCasp3 act,Arrestin-AP2 inh,sPLA2-III inh,PLC-gamma1 inh,PLC-beta3 inh,proCasp7 act,Arr-AP2 CP1,GST GSH counter
CC1CC(C)CN(c2oc(-c3ccccc3Cl)nc2C#N)C1 (stereo not drawn),3.0,118.0*,0.2,0.6,2.2,-6.0,13.9,-1.1
COC(=O)[C@]12CCCCC=C1N(Cc1ccc(OC)cc1)C(=O)[C@@H]2CC(=O)N1CCC(c2ccccc2)CC1,.,.,-2.7,6.4,4.9,.,.,.
O=c1[nH]c2cc(NCCO)c([N+](=O)[O-])cc2[nH]1,-1.9,69.8*,4.6,3.0,-1.2,-10.2,0.8,2.3
CCOC(=O)C(CNc1ccc(O)cc1)NC(=O)c1ccccc1 (stereo not drawn),.,.,-13.6,-9.0,-8.7,.,.,.
C=CC[C@]1(O)C(=O)N(c2ccccc2)c2ccccc21,.,.,13.8,-3.8,0.4,.,.,.
Cc1cccc(NC(=O)Nc2ccccc2C(=O)N2CCCC2)c1,.,.,-3.7,0.0,2.5,.,.,.
CCc1ccc(C(=O)NCc2ccc(Cl)cc2Cl)cc1,1.7,-6.6,-2.0,8.1,6.2,1.4,.,.
O=C(CN1CCOCC1)Nc1ccc(Cl)cc1,5.4,-7.5,-1.7,-1.4,-7.2,-3.8,.,.
CCOC(=O)c1c(NC(=O)c2ccc(Br)o2)sc(C)c1CC,4.9,98.3*,2.6,-46.0,-62.0,7.5,-0.5,-9.7
CCOC(=O)C1=C(COC(=O)COc2ccccc2C(C)C)NC(=O)NC1C (stereo not drawn),.,60.7*,8.8,4.5,-4.4,.,12.4,1.2
CO[C@H]([C@H](C)/C=C/N(C)C=O)[C@@H](C)C(O)CC[C@H](C)[C@H](O)[C@H](C)[C@H]1OC(=O)/C=C/C(C)=C/C[C@H](O)C[C@@H]2C=CC[C@@H](C[C@H](OC)[C@@]3(CO3)[C@@H](OC)C[C@@H](OC)[C@@H]1C)O2 (stereo partly drawn),.,.,-16.4,2.0,-4.9,.,.,.
COC(=O)c1ccc(C(=O)Nc2ccc(C(C)C)cc2N)cc1,2.9,56.6*,9.1,-30.5,-33.9,-1.9,14.8,-1.6
CCN(CC)C(=S)NC(=O)c1cc(OC)c(OC)c(OC)c1,-2.9,56.5*,2.1,4.8,2.8,-2.6,-13.3,-5.8
O=C(NCCCN1CCN(c2cccc(Cl)c2)CC1)C1CCC(=O)N1Cc1ccccc1Cl (stereo not drawn),.,4.4,-17.2,0.7,3.8,.,5.8,-10.6

# Compound activity deposited in PubChem BioAssay by several laboratories.
